Assay results published in publication PMC11951523 (Genome Biology, 2025).
Like-named read-outs stand apart in the source and are kept apart here.

Assays:
SauCas9 [1] = biological target: T1, SauCas9 (Staphylococcus aureus, UniProt J7RUA5); experiment: In vitro purified enzyme activity assay for SauCas9; assay type: biochemical; conditions: Sau Cas9
T1 sequence (J7RUA5 1-1053): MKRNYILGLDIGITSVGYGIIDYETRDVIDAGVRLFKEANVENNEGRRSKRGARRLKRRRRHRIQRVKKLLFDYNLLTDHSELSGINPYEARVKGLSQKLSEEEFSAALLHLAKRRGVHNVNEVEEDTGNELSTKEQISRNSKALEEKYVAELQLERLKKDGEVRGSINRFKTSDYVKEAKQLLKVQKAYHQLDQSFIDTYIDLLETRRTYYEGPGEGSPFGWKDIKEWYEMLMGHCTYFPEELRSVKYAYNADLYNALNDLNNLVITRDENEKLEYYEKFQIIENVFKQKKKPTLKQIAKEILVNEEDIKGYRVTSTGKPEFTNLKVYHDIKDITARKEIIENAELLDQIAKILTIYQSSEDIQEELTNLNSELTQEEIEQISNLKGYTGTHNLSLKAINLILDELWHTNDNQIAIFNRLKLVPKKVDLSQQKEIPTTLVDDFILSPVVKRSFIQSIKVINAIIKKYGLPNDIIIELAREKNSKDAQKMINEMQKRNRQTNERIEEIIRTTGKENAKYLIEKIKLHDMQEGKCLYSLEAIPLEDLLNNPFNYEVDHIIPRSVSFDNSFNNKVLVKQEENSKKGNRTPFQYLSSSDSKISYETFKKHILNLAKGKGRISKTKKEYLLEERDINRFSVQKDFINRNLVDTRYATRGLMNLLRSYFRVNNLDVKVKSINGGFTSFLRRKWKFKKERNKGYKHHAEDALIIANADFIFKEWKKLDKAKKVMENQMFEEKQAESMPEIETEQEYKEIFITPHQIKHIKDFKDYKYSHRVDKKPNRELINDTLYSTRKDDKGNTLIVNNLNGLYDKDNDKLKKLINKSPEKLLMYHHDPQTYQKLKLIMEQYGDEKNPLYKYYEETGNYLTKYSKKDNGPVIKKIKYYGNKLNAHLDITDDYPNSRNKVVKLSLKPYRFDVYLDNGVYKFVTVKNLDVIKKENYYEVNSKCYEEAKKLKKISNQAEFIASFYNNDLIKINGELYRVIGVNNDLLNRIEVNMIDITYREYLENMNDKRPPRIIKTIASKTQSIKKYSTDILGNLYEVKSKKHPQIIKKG

SpyCas9 [2] = conditions: read-out: IC50 in the in vitro DNA cleavage assay; cited from earlier work
E. coli MG1655 = experiment: Toxicity to bacteria in the two-plasmid-based bacterial survival assay; assay type: cell-based; conditions: MG1655, bacterial survival assay
In short: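 MG1655 pCas-competent cells were electroporated with pT-sgControl. Test compound was added to 700 μl LB immediately afterwards and incubated 1.5 h at 32 °C, then plated on LB agar with kanamycin and spectinomycin (100 μg/ml each). Colonies were counted after overnight incubation; biological replicates n = 3.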

LbaCas12a = LbaCas12a activity assay; assay type: biochemical, Lachnospiraceae bacterium; conditions: for effect on the activity of LbaCas12a: complete inhibition refers to 50 μM or above
[3] = in humans; cited from earlier work
BE4 base editor = BE4 base editor (Streptococcus pyogenes, UniProt Q99ZW2, D10A); experiment: BE4-mediated base editing of EMX1 in HEK293FT cells, EditR analysis; assay type: cell-based; conditions: read-out: IC50, cell-based assay; BE4 base editing efficiency for EMX1 loci, HEK293FT cells
FnoCas12a = FnoCas12a (Francisella tularensis subsp. novicida, UniProt A0Q7Q2); assay type: biochemical
SpyCas9 [4] = biological target: T2, SpyCas9 (Streptococcus pyogenes serotype M1, UniProt Q99ZW2); experiment: biochemical; conditions: Spy Cas9
[5] = test system: EcoRI or KpnI endonuclease; experiment: EcoRI or KpnI endonuclease activity assay with 2.5 kb linear DNA; assay type: biochemical
[6] = test system: SpyCas9-mediated genome editing of PCSK9; experiment: SpyCas9-mediated anti-PCSK9 mouse model by hydrodynamic injection; assay type: in vivo, BALB/c mice
In short: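 On days 1, 4 and 7, 90 μg PX459-SpyCas9-sgPCSK9 or -sgControl in 2 ml saline was injected hydrodynamically into the tail vein over 5–8 s. Orbital blood (~100 μl) was taken days 2, 5 and 8, and heparin plasma (20 μl) was assayed by PCSK9 ELISA.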

SpyCas9 [7] = biological target: T2, SpyCas9; assay type: cell-based; conditions: read-out: IC50, cell-based assay; Spy Cas9; TIDE analysis, editing efficiency for COSMC or EMX1 loci in HEK293FT cells
In short: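 HEK293FT cells, ~2 × 10^5 per well, were seeded 1 day before transfection (Lipofectamine 3000) with 1 μg PX459-SpyCas9-sgCOSMC, -sgEMX1 or -sgControl. Test compound was added 0 or 6 h post-transfection, and cells were kept 24 h at 37 °C, then selected with 2.5 μg/ml puromycin for 36–48 h. Target loci were PCR-amplified, Sanger-sequenced and scored by TIDE.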

SauCas9 [8] = biological target: T1, SauCas9; experiment: SauCas9-mediated genome editing of COSMC in HEK293FT cells, TIDE analysis; assay type: cell-based; conditions: read-out: IC50, cell-based assay; Sau Cas9; TIDE analysis, editing efficiency for COSMC in HEK293FT cells
In short: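 HEK293FT wt cells were co-transfected (Lipofectamine 3000) with 1 μg miniCMV-SaCas9 and 1 μg pGL3 carrying sgCOSMC-Sau or sgControl. Test compound was added right after transfection for 24 h, followed by 2.5 μg/ml puromycin selection. The COSMC locus was PCR-amplified (40 cycles), Sanger-sequenced, and editing efficiency was obtained by TIDE analysis.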

SpyCas9 [9] = biological target: T2, SpyCas9; experiment: Two-plasmid-based bacterial survival assay; assay type: cell-based; conditions: read-out: IC50, bacteria-based assay, Spy Cas9, bacterial survival assay using pCas and pTarget-sgSSEA plasmids, E. coli MG1655
In short: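 E. coli MG1655 competent cells carrying pCas (SpyCas9) electroporated with pTarget-sgSSEA, or the pT-sgControl plasmid as reference. Test compound added to the electroporated bacteria for 1.5 h at 32 °C, then plated on LB with kanamycin and spectinomycin and incubated overnight. Colonies counted and expressed as a percentage of the compound-treated sgControl strain at the same concentration (100%).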

SpyCas9 [10] = biological target: T2, SpyCas9; experiment: GFP-disruption assay in HEK293FT cells; assay type: cell-based; conditions: read-out: IC50, cell-based assay; Spy Cas9; GFP-disruption assay, PX459-SpyCas9 and pGL3-sgGFP plasmids, HEK293FT cells
SpyCas9 [11] = biological target: T2, SpyCas9; experiment: Surface plasmon resonance assay; assay type: binding
In short: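 His-tagged SpyCas9, Ni–NTA purified and imidazole-eluted, amine-coupled to a CM5 chip at 100 μg/ml. Test compounds were diluted in 1× PBST to a series of concentrations and injected at 30 μl/min, with 120 s association and 120 s dissociation. Equilibrium KD was fitted from the response curves.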

[12] = read-out: IC50, in vitro purified enzyme assay, linear substrates (87 bp oligonucleotide)
[13] = read-out: IC50, in vitro purified enzyme assay, supercoil (circular) plasmid substrate

Cc1ccc(S(=O)(=O)N2CC[C@@H]3[C@H](CO)Nc4ccc(-c5ccccc5F)cc4[C@@H]32)cc1 [BRD0539]
IC50 (SauCas9 [1]; [12]): 10 to 20 µM | IC50 (SauCas9 [1]; [13]): ~50 µM | IC50 (SpyCas9 [2]): 22 µM

CN[C@H]1C(=O)N[C@@H]2Cc3ccc(cc3)Oc3cc4cc(c3O[C@@H]3O[C@H](C(=O)O)[C@@H](O)[C@H](O)[C@H]3NC(=O)CCCCCCCCC(C)C)Oc3ccc(cc3Cl)[C@@H](O)[C@@H]3NC(=O)[C@H](NC(=O)[C@@H]4NC(=O)[C@@H](NC2=O)c2cc(cc(O)c2Cl)Oc2cc1ccc2O)c1ccc(O)c(c1)-c1c(O[C@H]2O[C@H](CO)[C@@H](O)[C@H](O)[C@@H]2O)cc(O)cc1[C@@H](C(=O)NCCCN(C)C)NC3=O [Dalbavancin]
toxicity to E. coli (E. coli MG1655): did not appear to be much toxic | IC50 (SauCas9 [1]; [12]): ~25 µM | IC50 (SauCas9 [1]; [13]): 12.5 to 25 µM | effect on the activity of LbaCas12a (LbaCas12a): inactive to or weakly inhibited | elimination half-time (t1/2 value) [3]: ~ 1 week | site of metabolism / elimination [3]: largely eliminated in the kidney | IC50 (BE4 base editor): 10 to 20 µM | effect on the activity of FnoCas12a (FnoCas12a): inactive to or weakly inhibited | IC50 (SpyCas9 [4]; read-out: IC50, in vitro purified enzyme assay, linear substrates (87 bp oligonucleotide or 2.5 kb linear DNA)): ~5 µM | IC50 (SpyCas9 [4]; read-out: IC50, in vitro purified enzyme assay, supercoil (circular) plasmid substrate pcDNA3.1/CT-GFP): 10 to 20 µM | selectivity for Cas9 over other endonucleases EcoRI and KpnI [5]: more than 10 folds | effect on the basal level of PCSK9 in vehicle-treated (sgControl) mice ([6]; 160 mg/kg): did not interfere | preventive effect on loss of plasma PCSK9 ([6]; high doses of 80 or 160 mg/kg, 2nd or 3rd treatment cycle): strong preventive effects | IC50 (SpyCas9 [7]): ~10 µM | IC50 (SauCas9 [8]): ~10 µM | IC50 (SpyCas9 [9]): 12.5 to 25 µM | IC50 (SpyCas9 [9]; listed as dalbavancin): ~12.5 µM | IC50 (SpyCas9 [10]): ~10 µM

CCCCC(CC)COC(=O)CC(C(=O)OCC(CC)CCCC)S(=O)(=O)O (stereo not shown) [Docusate]
IC50 (SauCas9 [1]; IC50, in vitro purified enzyme assay, linear substrates (87 bp oligonucleotide)): 12.5 to 25 µM | IC50 (SauCas9 [1]; IC50, in vitro purified enzyme assay, supercoil (circular) plasmid substrate): 25 to 50 µM | selectivity of inhibition between SpyCas9 (Type II-A) and LbaCas12a (Type V) (LbaCas12a): less than 5 folds | effect on the activity of LbaCas12a (LbaCas12a): completely inhibit | effect on the activity of FnoCas12a (FnoCas12a): completely inhibit | selectivity of inhibition between SpyCas9 (Type II-A) and FnoCas12a (Type V) (FnoCas12a): less than 5 folds | IC50 (SpyCas9 [4]; IC50, in vitro purified enzyme assay, linear substrates (87 bp oligonucleotide or 2.5 kb linear DNA)): 20 to 50 µM | IC50 (SpyCas9 [4]; IC50, in vitro purified enzyme assay, supercoil (circular) plasmid substrate pcDNA3.1/CT-GFP): 10 to 20 µM | selectivity for Cas9 over other endonucleases EcoRI and KpnI [5]: ~ 5 folds | Kd (SpyCas9 [11]): 12.8 to 56.4 µM
